Test [1] has as its target Sigma non-opioid intracellular receptor 1 (Cavia porcellus, UniProt Q60492). Nature of the test: Displacement of [3H]-(+)-pentazocine from guinea pig brain sigma1 receptor by scintillation counting analysis.
Test [2] in a line: Displacement of [3H]DTG from rat liver sigma2 receptor by scintillation counting analysis in presence of pentazocine. Background: Displacement assays read how much labelled ligand stays bound in the presence of the test substance.
A short description of test [3]: Inhibition of P-glycoprotein (unknown origin) expressed in MDCK cells assessed as reduction of calcein-AM transport after 30 mins by fluorescence assay. Format: cell-based, Homo sapiens. In a few lines:
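Confluent MDCK-MDR1 monolayers (50,000 cells/well, overnight) preincubated with compound (0.1–100 µM in medium) 30 min at 37 °C, then Calcein-AM added (2.5 µM final) for 30 min. Washed three times with ice-cold PBS; calcein fluorescence read at ex 485/em 535 nm versus untreated basal. EC50 from fit of % fluorescence increase versus log dose.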

For another test, the system named is MDCK. Nature of the test: Inhibition of P-glycoprotein (unknown origin) expressed in MDCK cells assessed as ATP depletion at 100 uM by bioluminescence ATP assay. Format: cell-based. As to conditions: Homo sapiens. The essentials: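 MDCK-MDR1 cells (human MDR1-transfected) plated, incubated overnight at 37 °C, 5% CO2, then exposed to test compound in complete medium for 2 h at 37 °C. Cells lysed; ATP measured by firefly luciferase/D-luciferin luminescence after 10 min dark adaptation. Percentage ATP depletion reported at 100 μM.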

The nature of test [4]: Displacement of [3H]DTG from rat liver sigma2 receptor at 10^-11 M by scintillation counting analysis in presence of pentazocine.
For test [5], the target named is Sigma non-opioid intracellular receptor 1 (Cavia porcellus) (UniProt Q60492). Nature of the test: Displacement of [3H]-(+)-pentazocine from guinea pig brain sigma1 receptor at […] by scintillation counting analysis.

Active and inactive are the calls of the source. The calls are words filed in the database; no cut-off is given here.

Drawing on ChEMBL document CHEMBL3352454, “From mixed sigma-2 receptor/P-glycoprotein targeting agents to selective P-glycoprotein modulators: small structural changes address the mechanism of interaction at the efflux pump” (Eur J Med Chem, 2015), this text covers Ki, EC50 and inhibition for 19 compounds.

By Ki is commonly meant the equilibrium dissociation constant of an inhibitor or competing ligand from its target. One may read the EC50 as the concentration at which the effect is half-maximal. The inhibition is the drop in the measured response relative to a control, in per cent.

Sequence of Sigma non-opioid intracellular receptor 1 (Q60492 whole entry): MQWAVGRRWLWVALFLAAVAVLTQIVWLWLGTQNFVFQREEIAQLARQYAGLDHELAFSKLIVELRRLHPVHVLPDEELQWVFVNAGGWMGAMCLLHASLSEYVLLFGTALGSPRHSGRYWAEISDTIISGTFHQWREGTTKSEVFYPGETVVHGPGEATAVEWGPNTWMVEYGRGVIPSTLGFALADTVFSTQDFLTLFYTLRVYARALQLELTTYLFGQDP
Sequence of Sigma non-opioid intracellular receptor 1 (Cavia porcellus) (Q60492 whole entry): as above

Regarding `COc1cc2c(cc1OC)C(=O)N(CCCCc1cn(-c3ccc(F)cc3)c3ccccc13)CC2`, the Ki in test [1] was above 5 µM; in test [2], above 10 µM. Besides, the EC50 in test [3] was 2.34 µM. In addition, in the test on MDCK, the inhibition entry is “inactive”.
Taken in the same sequence, the figures for `COc1cc2c(cc1OC)CN(C(=O)CCC1CCCc3c(OC)cccc31)CC2` (stereo unspecified) were above 5 µM, above 10 µM, 2.9 µM and “Active”.
As to `COc1cc2c(cc1OC)CN(CCCCc1cn(-c3ccc(F)cc3)c3ccccc13)CC2`, the Ki in test [1] came out at 1.39 µM; in test [2], 0.00534 µM. The EC50 in test [3] is 0.21 µM. For the same compound, the inhibition result with MDCK is “inactive”.
On to `COc1cccc2c1CCCC2CCCN1CCC(C2CCCCC2)CC1` (stereo unspecified), for which, in test [2], the Ki came out at 0.0188 µM. Also, the EC50 in test [3] is 1.92 µM.
With `COc1cc2c(cc1OC)CN(CC(=O)NCc1cn(-c3ccc(F)cc3)c3ccccc13)CC2`, the results for the Ki in test [1] and in test [2] were above 5 µM and 1.62 µM, respectively. Moreover, in test [3], the EC50 is 0.92 µM.
The matching figures for `COc1cc2c(cc1OC)CN(CC(=O)N[C@@H]1CCCc3c(OC)cccc31)CC2`: above 5 µM, 1.95 µM and 9.6 µM.
Regarding `COc1cc2c(cc1OC)CN(CCCCn1c3ccccc3c3ccccc31)CC2`, the values for the Ki in test [1] and in test [2] were 2.19 µM and 4e-05 µM, respectively. The EC50 in test [3] was 0.42 µM. The inhibition result with MDCK is “Active”.
Take `COc1cccc2c1CCCC2CCC(=O)N1CCC2(CC1)OCc1ccccc12` (stereo unspecified): the figures for the Ki in test [1] and in test [2] were 0.26 µM and 3.21 µM, respectively. Besides, the EC50 in test [3] was 5.42 µM.
`COc1cc2c(cc1OC)CN(CC(=O)N[C@H]1CCCc3c(OC)cccc31)CC2`: the Ki in test [1] was above 5 µM; in test [2] it was 1.76 µM. Further, the EC50 in test [3] was 10 µM.
`COc1cccc2c1CCCC2CCC(=O)N1CCC(C2CCCCC2)CC1` (stereo unspecified): the results for the Ki in test [1] and in test [2] were above 5 µM and above 10 µM, respectively. Moreover, the EC50 in test [3] is 30.9 µM.
The matching figures for `COc1cc2c(cc1OC)CN(CC(=O)NC1CCCc3c(OC)cccc31)CC2` (racemic): above 5 µM, 1.8 µM and 10 µM.
For `COc1cc2c(cc1OC)CN(CCCC1CCCc3c(OC)cccc31)CC2` (stereo unspecified), in test [3], the EC50 was 1.15 µM. In the test on MDCK, the inhibition result is “Active”. In addition, in test [4], the inhibition is 96%.
As for `COc1cc2c(cc1OC)CN(CC/C=C1\CCCc3c(OC)cccc31)CC2`, the EC50 in test [3] is 0.82 µM.
With `COc1cccc2c1CCCC2CCC(=O)N1CCC(c2ccc(F)cc2)CC1` (stereo unspecified), the inhibition constant Ki was found to be 2.93 µM in test [1] and 6.52 µM in test [2]. Moreover, the EC50 in test [3] is 26 µM.
In turn, `COc1cccc2c1CCCC2CCCN1CCC2(CC1)OCc1ccccc12` (stereo unspecified) had an inhibition in test [5] of 76%. Moreover, the Ki in test [2] came out at 0.0406 µM. Further, the EC50 in test [3] was 2.68 µM.
Consider `COc1cc2c(cc1OC)C(=O)N(CCCCn1c3ccccc3c3ccccc31)CC2`, for which the Ki in test [1] is above 5 µM; in test [2] it was above 10 µM. In addition, in test [3], the EC50 was 1.91 µM. Moreover, the inhibition in the test on MDCK was 30%.
Taken in the same sequence, the figures for `COc1cc2c(cc1OC)CN(C(=O)CCCc1cn(-c3ccc(F)cc3)c3ccccc13)CC2` were above 5 µM, above 10 µM, 2.25 µM and “Active”.
Taken in the same sequence, the figures for `COc1cc2c(cc1OC)CN(CCCC(=O)n1c3ccccc3c3ccccc31)CC2` were above 5 µM, above 10 µM, 0.82 µM and “Active”.
In test [5], `COc1cccc2c1CCCC2CCCN1CCC(c2ccc(F)cc2)CC1` (stereo unspecified) gave an inhibition of 80%. In addition, in test [2], the Ki was 0.0226 µM. Moreover, the EC50 in test [3] is 1.98 µM.
